Compound activity deposited in PubChem by several laboratories.
C-LANA FP: blocks KSHV LANA C-terminal domain binding to DNA; MBP-C-LANA/FAM-LBS DNA binding, fluorescence polarization; inhibition, % at 9 µM; 0.078% of 340,000 active;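 active means highest replicate inhibition at or above 60% at 9 µM, even if other replicates fall short; inactive means all replicates below 60% inhibition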;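 further: 0% = neutral control wells and 100% = 4 µM acridine orange control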
MEX-5 binding: C. elegans MEX-5 TCR-2 RNA binding activity. activity score (negative = inhibition of binding), % at 10 µM. 0.38% of 300,000 active. MEX-5/FITC-TCR2 RNA binding, fluorescence polarization; hits give low values;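 active means inhibition past about -25% in most replicates, and total fluorescence under double the plate's negative control median, limit read from the data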;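 further: 0% = DMSO and -100% = 5 µM competing unlabeled TCR2 RNA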
T cell HTS: T cell immune modulation candidate. 0.068% of 330,000 active. response (vesicle binding), % at 7 µM. 2C CD8+ T cell-vesicle binding, flow cytometry; hits give low values;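 active means response, share of CD8 T cells binding vesicles, and their 90th percentile fluorescence all below set limits, cut at about 80% in these data, passing the limit was not always enough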;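 further: values below 100% mean blocked vesicle binding to the CD8+ T cells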
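material = purified 2C TCR transgenic mouse naive CD8+ T cells | controls = Unloaded micro-vesicles (low), QL9 vesicles with 0.7% DMSO (high) | detection = cytometric PE anti-B7-1 and Alexa647 anti-CD8 signals after 1% paraformaldehyde fixation | incubation = binding step 1.5 h, 37 °C, antibody labelling 20 min, ice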
Keap1 Nrf2 FP: Keap1-Nrf2 (human) interaction inhibition | Keap1 Kelch-Nrf2 peptide fluorescence polarization, 1536-well | Q14145 | inhibition, % at 9.4 µM | 0.15% of 340,000 active | AID 504523; in the data active means inhibition above about 12%;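 further: human Keap1 Kelch domain with fluorescein labeled Nrf2 9mer peptide probe; 0% = neutral control wells and 100% = peptide positive control; higher means more block of Keap1 binding to Nrf2 peptide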
EBV gp42 inh: EBV gp42 inhibition. Q1HVG2. Fluorescence polarization binding assay, mP read-out. inhibition, % (tested at 21.74 µM). 0.42% of 220,000 active; in the data active means inhibition above about 50%
GRK2 inh: inhibitors of human GRK2 displacing RNA aptamer. P25098. bead flow cytometry, FAM-aptamer displacement from GRK2. inhibition of aptamer binding, % at 10 µM. 0.59% of 330,000 active. AID 488847;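 active means inhibition of aptamer binding above 40%, roughly 3 SD of noise, on plates passing a quality check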;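 further: median bead fluorescence of bound FAM aptamer so fluorescent compounds give negative values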
Target sequence (P25098 whole entry, looked up): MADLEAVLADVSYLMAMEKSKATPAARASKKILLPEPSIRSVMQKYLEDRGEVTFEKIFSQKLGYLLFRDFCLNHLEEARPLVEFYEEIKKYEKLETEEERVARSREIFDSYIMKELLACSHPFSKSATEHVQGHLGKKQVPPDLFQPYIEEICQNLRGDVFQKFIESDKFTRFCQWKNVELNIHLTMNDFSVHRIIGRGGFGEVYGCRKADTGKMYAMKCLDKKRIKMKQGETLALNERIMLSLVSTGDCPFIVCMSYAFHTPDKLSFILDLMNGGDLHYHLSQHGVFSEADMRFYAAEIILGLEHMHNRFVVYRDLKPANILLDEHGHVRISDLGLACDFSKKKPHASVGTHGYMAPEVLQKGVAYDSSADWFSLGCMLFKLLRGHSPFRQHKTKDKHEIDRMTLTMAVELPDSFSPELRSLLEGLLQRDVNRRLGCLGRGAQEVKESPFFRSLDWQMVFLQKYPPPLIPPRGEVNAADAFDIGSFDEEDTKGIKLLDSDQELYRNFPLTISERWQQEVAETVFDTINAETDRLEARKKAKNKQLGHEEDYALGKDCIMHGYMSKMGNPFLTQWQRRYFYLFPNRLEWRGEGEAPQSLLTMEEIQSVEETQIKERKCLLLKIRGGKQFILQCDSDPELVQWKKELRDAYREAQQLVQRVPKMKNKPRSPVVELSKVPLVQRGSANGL
GRK2 CP1: confirmation of human GRK2 inhibitors displacing RNA aptamer | bead-bound GRK2, FAM-aptamer displacement, flow cytometry | aptamer displacement, % at 10 µM | AID 504451 | 4% of 2,000 active | shares compounds with GRK2 inh;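 active means aptamer displacement above 40%, near three times the noise of non-fluorescent compounds, on plates passing quality checks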;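 further: negative values mostly reflect intrinsic compound fluorescence rather than true enhancement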
FAM quench CP1: quenches fluorescent RNA aptamer, GRK2 hit artifact | 2,000 tested, under 10 active | shares compounds with GRK2 inh | fluorescence response (% of DMSO), % at 10 µM | Carboxyfluorescein RNA aptamer on beads, flow cytometry quenching; hits give low values;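 active means compounds that quench the bead-bound fluorescent RNA probe, cutting fluorescence to under half of the solvent control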;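 further: counterscreen run without GRK2 so only probe quenching by compound is measured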
Starred values were filed as active, the others as inactive; i = inactive; ? = inconclusive; nt = no result shown. Only some compounds are listed: those with a hit (about 1.3% of all), similar ones and a draw of the others.

SMILES	C-LANA FP	MEX-5 binding	T cell HTS	Keap1 Nrf2 FP	EBV gp42 inh	GRK2 inh	GRK2 CP1	FAM quench CP1
O=C(O)CN1C(=O)CSc2ccccc21	1	0	154	-3	-6	1	nt	nt
COc1cccc(N2CCN(C(=O)Cn3c(=O)oc4ccccc43)CC2)c1	-1	-1	283	-2	nt	0	nt	nt
COc1cc(Cc2cc(N)nc(N)n2)cc(OC)c1OC	0	-1	152	-2	nt	1	nt	nt
COc1cccc(C=Nc2ccc(N3CCOCC3)cc2)c1O	-3	-2	178	0	nt	3	nt	nt
CCCCOCCCNc1ncnc2c1[nH]c1ccccc12	-1	0	149	3	-8	53*	-8	99
O=C(NCc1ccccc1Cl)c1ccc(NC2=NC3CS(=O)(=O)CC3S2)cc1 (stereo unspecified)	0	1	818	-5	nt	0	nt	nt
O/C(=C\Sc1nnc(Cc2ccccc2)o1)c1ccc(F)cc1	-1	0	118	-3	-14	49*	nt	94
CCOC(=O)COc1ccccc1/C=N/Nc1nnc2c3ccccc3n(C)c2n1	nt	-3	i	nt	nt	0	nt	nt
Cc1cc(C)cc(NC(=O)CSc2nc3nc(C)cc(C)n3n2)c1	7	nt	454	4	nt	41*	-2	106
Cc1c(C(=O)C(C)C)n(C)c2ccccc12	0	-1	235	-2	-10	2	nt	nt
O=S(=O)(Nc1cc(C(F)(F)F)ccc1N1CCOCC1)c1ccccc1	0	0	424	-5	-3	1	nt	nt
COC(=O)[C@@H]1[C@H]2C[C@H]3c4[nH]c5ccccc5c4CCN3C[C@@H]2CC[C@@H]1O	0	?	589	-4	nt	3	nt	nt
Cc1cc(-c2cccnc2)c(C#N)c(SCc2cccc(F)c2)n1	-1	-3	142	-3	-3	0	nt	nt
CN(c1ccccc1)c1ccc(/C=C(/CCC(=O)O)c2nc3ccccc3s2)cc1[N+](=O)[O-]	2	nt	nt	1	nt	nt	nt	nt
O=C(Nc1cccnc1)c1ccccc1Cl	6	1	118	6	nt	81*	-2	97
CCn1nc(C(=O)Nc2cccc3ccccc23)c(Cl)c1Cl	-1	1	345	4	4	0	nt	nt
COc1ccc(C2CC(c3ccccc3C)n3nc(N)nc3N2)cc1 (stereo unspecified)	-1	-1	81	-4	-7	2	nt	nt
CCCCCC/C=C/c1ccc([C@H]2[C@H]3C=CC[C@@H](C)[C@@H]3C(=O)N2Cc2ccccc2)c(F)c1	2	0	202	-6	-12	1	3	94
O=C(N/N=C/c1cccnc1)C(=O)N1CCCCCC1	-2	-2	i	2	-7	0	nt	nt
CC(=O)c1cc2c(cc1NC(=O)C1CN(C(C)=O)c3ccccc3O1)OCO2 (stereo unspecified)	0	nt	251	-3	nt	26	0	104
CCOC(=O)C1CCN(S(=O)(=O)c2ccc(CNC(=O)c3ccccc3)s2)CC1	-5	-2	287	3	nt	3	nt	nt
CC1=CCC2C(=O)N(c3ccccc3OC(=O)c3ccccc3F)C(=O)C2C1 (stereo unspecified)	30	-2	194	-5	0	2	nt	nt
Cc1cc2cc(CNS(=O)(=O)c3ccccc3)ccc2n1C	-2	-1	262	2	4	54*	3	84
O=C(NNS(=O)(=O)c1ccc([N+](=O)[O-])cc1)C(=O)Nc1cccc(C(=O)O)c1	0	-75*	234	-4	nt	69*	5	102
CCN1CCN(c2ccc(S(=O)(=O)N3CCCCC3)cc2NC(=O)c2ccccc2)CC1	1	-3	353	-4	nt	0	nt	nt
Cc1ccc2[nH]c(-c3ccccc3)c(CN(C)C)c(=O)c2c1	-1	-3	264	-3	4	29	-5	98
